One may read the ED50 as the dose that gives a 50% effect, or the effect in half of the subjects.

Common to all, as to type: functional
Assay [1] has as its system Mus musculus. As to the kind of experiment: Anticonvulsant activity was measured by maximal electroshock test on mice at 0.25 hr at the dose of 50 mg/kg; number of animals protected/number of animals tested, 0/4. For orientation: In the maximal electroshock model the usual endpoint is tonic extension of the hind limbs.
For assay [2], the system named is Mus musculus. The assay can be described thus: Anticonvulsant activity was measured by maximal electroshock test on mice at 050 hr at the dose of 50 mg/kg; number of animals protected/number of animals tested, 0/4.
Assay [3] concerns Mus musculus. As to the kind of experiment: Anticonvulsant activity was measured by rotarod toxicity test on mice at 30 min at the dose of 300 mg/kg; number of animals protected/number of animals tested, 4/4. Background: Falling from the rotarod earlier than controls is read as motor impairment.
The subject of assay [4] is Mus musculus. The assay can be described thus: Anticonvulsant activity was measured by rotarod toxicity test on mice at 4 hr at the dose of 300 mg/kg; number of animals protected/number of animals tested, 0/2.
Assay [5] concerns Mus musculus. As to the kind of experiment: Anticonvulsant activity was measured by subcutaneous pentylenetetrazole test on mice at 30 min at the dose of 100 mg/kg; number of animals protected/number of animals tested, 0/1.
The subject of assay [6] is Mus musculus. The assay can be described thus: Anticonvulsant activity was measured by subcutaneous pentylenetetrazole test on mice at 30 min at the dose of 300 mg/kg; number of animals protected/number of animals tested, 0/1.
Assay [7] concerns Mus musculus. The assay can be described thus: Anticonvulsant activity was measured by rotarod toxicity test on mice at 30 min at the dose of 100 mg/kg; number of animals protected/number of animals tested, 0/8.
Assay [8] relates to Mus musculus. As to the kind of experiment: Anticonvulsant activity was measured by rotarod toxicity teston mice at 0.25 hr at the dose of 50 mg/kg; number of animals protected/number of animals tested, 0/4.
Assay [9] concerns Mus musculus. As to the kind of experiment: Anticonvulsant activity was measured by rotarod toxicity teston mice at 0.50 hr at the dose of 50 mg/kg; number of animals protected/number of animals tested, 0/4.
Assay [10] concerns Mus musculus. The assay can be described thus: Anticonvulsant activity was measured by rotarod toxicity test on mice at 1 hr at the dose of 50 mg/kg; number of animals protected/number of animals tested, 0/4.
Assay [11] deals with Mus musculus. The assay can be described thus: Anticonvulsant activity was measured by maximal electroshock test on mice at 30 min at the dose of 300 mg/kg; number of animals protected/number of animals tested, 1/1.
Assay [12] deals with Mus musculus. As to the kind of experiment: Anticonvulsant activity was measured by maximal electroshock test on mice at 30 min at the dose of 100 mg/kg; number of animals protected/number of animals tested, 0/3.
The test system of assay [13] is Mus musculus. The assay can be described thus: Anticonvulsant activity was measured by maximal electroshock test on mice at 4 hr at the dose of 300 mg/kg; number of animals protected/number of animals tested, 0/1.
Assay [14] relates to Mus musculus. The assay can be described thus: Anticonvulsant activity was measured by rotarod toxicity test on mice at 4 hr at the dose of 50 mg/kg; number of animals protected/number of animals tested, 0/4.
Assay [15] deals with Mus musculus. As to the kind of experiment: Anticonvulsant activity was measured by rotarod toxicity test on mice at 4 hr at the dose of 100 mg/kg; number of animals protected/number of animals tested, 0/4.
Assay [16] relates to Mus musculus. As to the kind of experiment: Anticonvulsant activity was measured by maximal electroshock test on mice at 4 hr at the dose of 100 mg/kg; number of animals protected/number of animals tested, 0/3.
For assay [17], the system named is Mus musculus. As to the kind of experiment: Anticonvulsant activity was measured by maximal electroshock test on mice at 4 hr at the dose of 50 mg/kg; number of animals protected/number of animals tested, 0/4.
The test system of assay [18] is Mus musculus. As to the kind of experiment: Anticonvulsant activity was measured by rotarod toxicity test on mice at 2 hr at the dose of 50 mg/kg; number of animals protected/number of animals tested, 0/4.
For assay [19], the system named is Mus musculus. As to the kind of experiment: Anticonvulsant activity was measured by subcutaneous pentylenetetrazole test on mice at 4 h at the dose of 300 mg/kg; number of animals protected/number of animals tested, 0/1.
Assay [20] deals with Mus musculus. As to the kind of experiment: Anticonvulsant activity was measured by subcutaneous pentylenetetrazole test on mice at 4 hr at the dose of 100 mg/kg; number of animals protected/number of animals tested, 0/1.
Assay [21] deals with Mus musculus. As to the kind of experiment: Anticonvulsant activity was measured by maximal electroshock test on mice at 1 hr at the dose of 50 mg/kg; number of animals protected/number of animals tested, 0/4.
Assay [22] concerns Mus musculus. As to the kind of experiment: Anticonvulsant activity was measured by maximal electroshock test on mice at 2 hr at the dose of 50 mg/kg; number of animals protected/number of animals tested, 1/4.
In assay [23] the test system is Mus musculus. As to the kind of experiment: Time of peak effect of activity of compound was measured by both MES and sc Met test in mice. The method in brief: (§1)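 Phase II quantification in mice after ip dosing. ED50 (scMet or MES) measured at the time of peak effect. TD50 (rotorod neurologic deficit) measured at the time of peak neurologic deficit. Medians and 95% confidence limits by the Litchfield-Wilcoxon method. Protective index = TD50/ED50. Time of peak effect determined in the MES or scMet test.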

Assay [24] deals with Mus musculus. As to the kind of experiment: Time of peak effect of toxicity of compound was measured by both MES and sc Met test in mice. The method in brief:
as §1

For a further assay, the system named is Rattus norvegicus. As to the kind of experiment: Effective dose was measured in rat by maximal electroshock method by ip administration.
The test system of assay [25] is Mus musculus. The assay can be described thus: Anticonvulsant activity was measured by maximal electroshock test on mice at 050 hr at the dose of 50 mg/kg; number of animals protected/number of animals tested, 1/4.
Assay [26] relates to Mus musculus. The assay can be described thus: Anticonvulsant activity was measured by subcutaneous pentylenetetrazole test on mice at 30 min at the dose of 300 mg/kg; number of animals protected/number of animals tested, 1/1.
For assay [27], the system named is Mus musculus. As to the kind of experiment: Anticonvulsant activity was measured by maximal electroshock test on mice at 30 min at the dose of 100 mg/kg; number of animals protected/number of animals tested, 2/3.
For assay [28], the system named is Mus musculus. As to the kind of experiment: Anticonvulsant activity was measured by maximal electroshock test on mice at 1 hr at the dose of 50 mg/kg; number of animals protected/number of animals tested, 1/4.
Assay [29] has as its system Mus musculus. As to the kind of experiment: Anticonvulsant activity was measured by maximal electroshock test on mice at 2 hr at the dose of 50 mg/kg; number of animals protected/number of animals tested, 2/4.

For `O=C1CC2(CCCC2)C(=O)N1OCc1ccccc1Cl`, the Ratio is recorded as 0 in the assay with Mus musculus [1]; 0 in the assay with Mus musculus [2]; 4 with Mus musculus [3]; 0 with Mus musculus [4]; 0 in the assay with Mus musculus [5]; 0 in the assay on Mus musculus [6]. Also, the Ratio was determined as 0 with Mus musculus [7]; 0 with Mus musculus [8]; 0 in the assay with Mus musculus [9]; 0 with Mus musculus [10]; 1 in the assay with Mus musculus [11]; 0 in the assay on Mus musculus [12]. Besides, the Ratio in the assay with Mus musculus [13], in the assay on Mus musculus [14], with Mus musculus [15], in the assay on Mus musculus [16], in the assay on Mus musculus [17] and in the assay with Mus musculus [18] was 0 throughout. Besides, the Ratio with Mus musculus [19] amounted to 0; with Mus musculus [20] it was 0; in the assay with Mus musculus [21], 0; in the assay on Mus musculus [22], 1.

Take `CCC1(C)CC(=O)NC1=O` (configuration not stated) [ETHOSUXIMIDE]: the TPE is reported as 0.5 toxicity in the assay on Mus musculus [23] and 0.5 in the assay with Mus musculus [24]. Besides, the ED50 with Rattus norvegicus is over 1000 mg/kg.

As to `O=C1CC2(CCCC2)C(=O)N1OCc1ccccc1F`, the Ratio in the assay on Mus musculus [1] is recorded as 0; with Mus musculus [25], 1; in the assay on Mus musculus [3], 4; in the assay with Mus musculus [4], 0; in the assay on Mus musculus [5], 0; with Mus musculus [26] it was 1. In addition, the Ratio with Mus musculus [7] came to 0; in the assay on Mus musculus [8] it was 0; in the assay with Mus musculus [9] it was 0; in the assay on Mus musculus [10] it was 0; in the assay on Mus musculus [11] it was 1; in the assay with Mus musculus [27], 2. For the same compound, the Ratio in the assay with Mus musculus [13], in the assay on Mus musculus [14], in the assay with Mus musculus [15], with Mus musculus [16], in the assay with Mus musculus [17] and with Mus musculus [18] was 0 each time. Moreover, the Ratio with Mus musculus [19] is recorded as 0; in the assay on Mus musculus [20] it was 0; in the assay with Mus musculus [28] it was 1; with Mus musculus [29] it was 2.
